Activity calls are given as the source filed them.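 How the source made its calls: active means signal-lowering compounds whose fitted half-effect concentration is no more than twice the top tested dose; inconclusive means flat curve with 30 to 70% inhibition, or poor fit; inactive means the rest.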
assay: quencher artefacts in RAD54 branch migration readout – biochemical, Cy5 label, cherry-picked samples, artefact control for RAD54 inhibitor project, dose response (AID 651651); conditions: Cy5 DNA fluorescence quench counter-screen; series mostly up to 50 µM; activity change, negative = inhibition: at the top concentration
Outline: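 Medium: 25 mM Tris pH 7.5, 3 mM MgCl2, 2 mM ATP. Material: human RAD54 enzyme. Quantity: RAD54 30 nM in enzyme mix. Technique: Cy5 fluorescence. Schedule: 60 min reaction at room temperature after substrate addition. Dosing: pinned compound dose series, 10 mM stock solutions.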

SMILES	activity change, negative = inhibition
COCC(=O)Nc1ccc2c(c1)[C@H]1C[C@@H](CC(=O)NCc3ccccc3F)O[C@H](CO)[C@H]1O2	-6.26% (inactive)
COc1ccc(CN(C)C[C@@H]2Oc3ccc(NC(=O)NC4CCCCC4)cc3C(=O)N([C@@H](C)CO)C[C@H]2C)cc1	1.54% (inactive)
Cc1noc(C)c1NC(=O)Nc1ccc2c(c1)C(=O)N([C@@H](C)CO)C[C@@H](C)[C@H](CN(C)C(=O)Nc1cccc3ccccc13)O2	1.39% (inactive)
COc1ccc(CN(C)C[C@@H]2Oc3ccc(NC(=O)Nc4c(C)noc4C)cc3C(=O)N([C@H](C)CO)C[C@H]2C)cc1	1.69% (inactive)
O=C(NC1CCC1)[C@@H]1[C@@H](CO)[C@@H]2Cn3c(ccc(-c4ccc(F)cc4)c3=O)[C@@H]2N1Cc1ccccn1	-5.69% (inactive)
CS(=O)(=O)N1[C@@H]2Cn3c(ccc(C4=CCCCC4)c3=O)[C@H]1[C@@H](C(=O)N1CCOCC1)[C@@H]2CO	-13.1% (inactive)
COc1ccc(S(=O)(=O)N(C)C[C@@H]2Oc3ccc(NC(=O)Nc4ccc5c(c4)OCO5)cc3C(=O)N([C@H](C)CO)C[C@H]2C)cc1	-2.96% (inactive)
COc1ccc(S(=O)(=O)N(C)C[C@@H]2Oc3ccc(NC(=O)Nc4ccc(C(F)(F)F)cc4)cc3C(=O)N([C@H](C)CO)C[C@H]2C)cc1	-12.7% (inactive)
CN(C)c1ccc2c(c1)[C@@H]1C[C@@H](CC(=O)NCc3cc(F)ccc3F)O[C@H](CO)[C@@H]1O2	-16.4% (inactive)
COc1ccc(S(=O)(=O)N(C)C[C@@H]2Oc3ccc(NC(=O)NC(C)C)cc3CC(=O)N([C@@H](C)CO)C[C@@H]2C)cc1	6.96% (inactive)
COc1ccc(S(=O)(=O)N(C)C[C@@H]2Oc3ccc(NC(=O)Nc4c(C)noc4C)cc3CC(=O)N([C@@H](C)CO)C[C@@H]2C)cc1	-4.66% (inactive)
O=S(=O)(c1ccccc1)N1CCCCN2[C@H](CO)[C@H](c3ccc(C#CC4CCCC4)cc3)[C@@H]2C1	-7.42% (inactive)
CN1CCN(C(=O)C[C@H]2C[C@@H]3c4cc(NC(=O)Cc5ccncc5)ccc4O[C@@H]3[C@@H](CO)O2)CC1	-3.75% (inactive)
COc1ccccc1CNC(=O)C[C@H]1C[C@@H]2c3cc(NC(=O)c4cccnc4)ccc3O[C@@H]2[C@H](CO)O1	-9.59% (inactive)
COc1ccc(C#Cc2ccc([C@H]3[C@@H](CO)N4CCCCN(C(=O)Nc5cccc(F)c5)C[C@H]34)cc2)cc1	-11.1% (inactive)
COc1ccc(CN(C)C[C@@H]2Oc3ccc(NC(=O)Nc4ccc(F)cc4)cc3C(=O)N([C@H](C)CO)C[C@H]2C)cc1	-5.42% (inactive)
CN(C)c1ccc2c(c1)[C@@H]1C[C@H](CC(=O)NCCN3CCCCC3)O[C@H](CO)[C@@H]1O2	-7.07% (inactive)
Cc1ccc(S(=O)(=O)N(C)C[C@@H]2Oc3ccc(NC(=O)NC(C)C)cc3C(=O)N([C@H](C)CO)C[C@H]2C)cc1	-17.6% (inactive)
C[C@@H]1CN([C@H](C)CO)C(=O)c2cc(NC(=O)Nc3ccc4c(c3)OCO4)ccc2O[C@H]1CN(C)Cc1ccc2c(c1)OCO2	3.73% (inactive)
Cc1cc(C(=O)Nc2cccc3c2O[C@H](CN(C)Cc2ccc(C(F)(F)F)cc2)[C@@H](C)CN([C@H](C)CO)C3=O)n(C)n1	-0.835% (inactive)
Cc1noc(C)c1NC(=O)Nc1ccc2c(c1)C(=O)N([C@@H](C)CO)C[C@H](C)[C@@H](CN(C)S(C)(=O)=O)OCCCC[C@@H](C)O2	4.57% [at 46 µM] (inactive)
COc1ccc(S(=O)(=O)N(C)C[C@@H]2Oc3ccc(NC(=O)Nc4ccc5c(c4)OCO5)cc3C(=O)N([C@@H](C)CO)C[C@H]2C)cc1	2.06% (inactive)
COc1ccc(S(=O)(=O)N(C)C[C@@H]2Oc3ccc(NC(=O)Nc4ccccc4)cc3CC(=O)N([C@@H](C)CO)C[C@@H]2C)cc1	4.69% (inactive)
COc1ccc(NC(=O)Nc2ccc3c(c2)CC(=O)N([C@H](C)CO)C[C@H](C)[C@H](CN(C)S(=O)(=O)c2ccc(OC)cc2)O3)cc1	0.589% (inactive)
CN(C)CC(=O)Nc1ccc2c(c1)[C@@H]1C[C@H](CC(=O)NC3CCCCC3)O[C@@H](CO)[C@@H]1O2	-8.2% (inactive)
CO[C@@H]1CN(C)C(=O)c2cc(NC(C)=O)ccc2OC[C@H](C)N(Cc2ccccc2C(=O)O)C[C@@H]1C	-1.33% (inactive)
COc1ccc(CN(C)C[C@@H]2Oc3ccc(NC(=O)Nc4ccccc4)cc3C(=O)N([C@@H](C)CO)C[C@H]2C)cc1	0.045% (inactive)
COc1ccc(CN(C)C[C@@H]2Oc3ccc(NC(=O)Nc4ccccc4)cc3C(=O)N([C@H](C)CO)C[C@H]2C)cc1	-5.83% (inactive)
C[C@@H]1CCCCO[C@@H](CN(C)S(C)(=O)=O)[C@H](C)CN([C@H](C)CO)C(=O)c2cc(NC(=O)Nc3ccc4c(c3)OCO4)ccc2O1	4.79% (inactive)

From PubChem BioAssay AID651651 (Broad Institute, 2012)
